According to ChEMBL document CHEMBL3044924, “Design, synthesis, and insecticidal activities of phthalamides containing a hydrazone substructure” (2010):
≈ marks a conversion by molar mass, not a printed value. Calls of active or inactive are those of the source. The rule behind the calls is not given here.

Experiments:
[1] = tested on: Plutella xylostella; assay: Larvicidal activity against second instar Plutella xylostella (diamondback moth) in compound treated cabbage leaves assessed as mortality at 600 mg/L measured after 3 days; type: functional; settings: 72 h
Outline: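 Lab-reared field-collected stock (Haidian, Beijing), second-instar larvae. Leaf-dip assay: 2.0 cm cabbage leaf disks dipped 5 s in test solution, air-dried, then placed in a 6.0 cm tube lined with filter paper. Larvae added within 10 s. Mortality (%) scored 3 days after treatment, two replicates.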

[2] = tested on: Myzus persicae; assay: Stomach toxicity in adult Myzus persicae (green peach aphid) in compound treated cabbage leaves assessed as mortality at 600 mg/L at 25 degC and 85% RH for 24 hr; type: functional, organism-based
[3] = tested on: Myzus persicae; assay: Insecticidal activity against adult Myzus persicae (green peach aphid) in compound treated cabbage leaves assessed as mortality at 50 mg/L at 25 degC and 85% RH for 24 hr; type: functional
Outline: (§1)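 Aphids exposed to treated leaf at 200, 50 and 12.5 mg/L. Mortality corrected for untreated controls with Abbott's formula.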

[4] = tested on: Myzus persicae; assay: Insecticidal activity against adult Myzus persicae (green peach aphid) in compound treated cabbage leaves assessed as mortality at 200 mg/L at 25 degC and 85% RH for 24 hr; type: functional; outline: as §1
[5] = tested on: Myzus persicae; assay: Insecticidal activity against adult Myzus persicae (green peach aphid) in compound treated cabbage leaves assessed as mortality at 600 mg/L at 25 degC and 85% RH for 24 hr; type: functional
[6] = tested on: Myzus persicae; assay: Insecticidal activity against adult Myzus persicae (green peach aphid) in compound treated cabbage leaves assessed as mortality at 25 degC and 85% RH for 24 hr; type: functional
[7] = tested on: Myzus persicae; assay: Insecticidal activity against adult Myzus persicae (green peach aphid) in compound treated cabbage leaves assessed as mortality at 12.5 mg/L at 25 degC and 85% RH for 24 hr; type: functional; outline: as §1

| SMILES | mortality at 600 µg/mL [1] [%] | Activity [2] | mortality at 50 µg/mL [3] [%] | mortality at 200 µg/mL [4] [%] | mortality at 600 µg/mL [5] [%] | LC50 [6] [µg/mL] | mortality at 12.5 µg/mL [7] [%] |
| --- | --- | --- | --- | --- | --- | --- | --- |
| O=C(NN=Cc1cccs1)c1cc(Cl)ccc1C(=O)NC1CCCCC1 | 33.3 | Active | 13.5 | 37.8 | 98.8 | 113 (≈ 290 µM) | 19.6 |
| CCCCNC(=O)c1ccc(Cl)cc1C(=O)NN=Cc1ccc(C(F)(F)F)cc1 | 33.3 | Active | 22.9 | 49.3 | 96.6 | 130 (≈ 305 µM) | 12.5 |
| CC(C)NC(=O)c1ccc(Cl)cc1C(=O)NN=Cc1ccc(O)cc1 | 55.6 | Active | 16.9 | 55.6 | 100 | 129 (≈ 357 µM) | 5.4 |
| O=C(NN=Cc1ccccc1Cl)c1cc(Cl)ccc1C(=O)NC1CCCCC1 | 66.7 | Active | 28 | 41.3 | 100 | 148 (≈ 355 µM) | 26.2 |
| Cc1cc(C(F)(C(F)(F)F)C(F)(F)F)ccc1NC(=O)c1cccc(I)c1C(=O)NC(C)(C)CS(C)(=O)=O [FLUBENDIAMIDE] | – | – | – | – | – | 184 (≈ 270 µM) | – |
| CC(C)NC(=O)c1ccc(Cl)cc1C(=O)NN=Cc1cccs1 | 0 | Active | 30.3 | 45.5 | 98.7 | 70.5 (≈ 202 µM) | 24 |
| CC(C)NC(=O)c1ccc(Cl)cc1C(=O)NN=Cc1ccco1 | 44.4 | Active | 25.4 | 29.3 | 100 | 161 (≈ 484 µM) | 18.6 |
| CCCCNC(=O)c1ccc(Cl)cc1C(=O)NN=Cc1ccco1 | 44.4 | Active | 11.7 | 20 | 100 | 234 (≈ 673 µM) | 0 |
| CC(C)NC(=O)c1ccc(Cl)cc1C(=O)NN=Cc1ccccc1Cl | 33.3 | Active | 12.5 | 28.2 | 92.9 | 171 (≈ 451 µM) | 16.3 |
| O=C(NN=Cc1ccc(O)cc1)c1cc(Cl)ccc1C(=O)NC1CCCCC1 | 55.6 | Active | 19.4 | 24.6 | 92.6 | 244 (≈ 611 µM) | 25.7 |
| Cc1ccsc1C=NNC(=O)c1cc(Cl)ccc1C(=O)NC(C)C | 44.4 | Active | 25.5 | 56.1 | 90.6 | 124 (≈ 342 µM) | 16.3 |
| CCCCNC(=O)c1ccc(Cl)cc1C(=O)NN=Cc1cccs1 | 44.4 | Active | 23.3 | 35.7 | 98.6 | 124 (≈ 341 µM) | 9.4 |
| Cc1ccc(C=NNC(=O)c2cc(Cl)ccc2C(=O)NC(C)C)o1 | 44.4 | Active | 16.9 | 50 | 96.4 | 122 (≈ 350 µM) | 13.8 |
| O=C(NN=Cc1ccccc1F)c1cc(Cl)ccc1C(=O)NC1CCCCC1 | 33.3 | Active | 8.3 | 23.8 | 90.2 | 276 (≈ 687 µM) | 5.9 |
| Cc1nn(-c2ccccc2)c(Cl)c1C=NNC(=O)c1cc(Cl)ccc1C(=O)NC1CCCCC1 | 66.7 | Active | 9.1 | 9.5 | 91.9 | 266 (≈ 534 µM) | 16.7 |
| Cc1ccc(C=NNC(=O)c2cc(Cl)ccc2C(=O)NC2CCCCC2)o1 | 33.3 | Active | 7.3 | 16 | 93 | 271 (≈ 700 µM) | 0 |
| Cc1ccsc1C=NNC(=O)c1cc(Cl)ccc1C(=O)NC1CCCCC1 | 11.1 | Active | 41.7 | 45.2 | 90.6 | 58.9 (≈ 146 µM) | 22.4 |
| O=C(NN=Cc1ccco1)c1cc(Cl)ccc1C(=O)NC1CCCCC1 | 33.3 | Active | 20 | 15.7 | 100 | 221 (≈ 592 µM) | 8.2 |
| Cc1ccc(C=NNC(=O)c2cc(Cl)ccc2C(=O)NC(C)C)s1 | 55.6 | Active | 32.7 | 52.3 | 100 | 76.2 (≈ 209 µM) | 29.3 |
| CCCCNC(=O)c1ccc(Cl)cc1C(=O)NN=Cc1ccc(F)cc1 | 33.3 | Active | 18.6 | 20 | 97.7 | 310 (≈ 825 µM) | 19 |
| CCCCNC(=O)c1ccc(Cl)cc1C(=O)NN=Cc1ccccc1F | 22.2 | Active | 34 | 39.6 | 94.6 | 122 (≈ 324 µM) | 9.7 |
| CC(C)NC(=O)c1ccc(Cl)cc1C(=O)NN=Cc1ccc(F)cc1 | 100 | Active | 52.8 | 57.8 | 91.3 | 68.1 (≈ 188 µM) | 21.9 |
